Measured values of several laboratories.
Protocols differ between the studies behind these lines.
Target: BDNF/NT-3 growth factors receptor (NTRK2, Homo sapiens, UniProt Q16620)

| Structure (SMILES) | test | setting | remaining binding [%] |
| --- | --- | --- | --- |
| CC1=C(C#N)C(c2ccc3c(c2)c(NC(=O)c2ccccc2C)nn3C)C(C#N)=C(C)N1 | cell-free assay, competition with immobilised ligand | 1 µM | 72 |
| CN(CCCC(F)(F)F)c1nccc(-c2cnn3ncccc23)n1 | binding | 1 µM | 100 |
| O=C(NCC1CCOCC1)c1n[nH]cc1NC(=O)c1c(F)cccc1F | binding, competition with immobilised ligand | 1 µM | 100 |
| CNC(=O)[C@@H]1CC[C@@H](n2c(-c3ccc4cnccc4c3)nc3ccc(C(=O)NCc4cccc(C(N)=O)c4)cc32)C1 | binding, competition with immobilised ligand | 1 µM | 100 |
| CN(C)c1nccc(-c2cnc3ncccn23)n1 | binding | 1 µM | 65 |
| CSc1cccnc1N1CCN(Cc2nc3ccccc3[nH]2)CC1 | cell-free assay, competition with immobilised ligand | 1 µM | 100 |
| CC1CCCN1c1nccc(-c2cnn3ncccc23)n1 (stereo not drawn) | binding | 1 µM | 100 |
| O=C(NCCCN1CCOCC1)c1ccc(Nc2ncc(Cl)c(-c3ccc(Cl)s3)n2)cc1 | binding, competition with immobilised ligand | 1 µM | 15 |
| CCCCN(CCCC)C(=O)CN1C[C@@H](c2cc(OC)c3c(c2)OCO3)[C@H](C(=O)O)[C@H]1CC(C)(C)CCC | cell-free assay, competition with immobilised ligand | 1 µM | 98.3 |
| FC(F)(F)Oc1cccc(-c2cnc3ccc(-c4ccncc4)nn23)c1 | cell-free assay, competition with immobilised ligand | 5 µM | 8.9 |
| CN(C)CC#Cc1ccc(OCCCc2sc(N3CCc4cccc(C(=O)Nc5nc6ccccc6s5)c4C3)nc2C(=O)O)c(F)c1 | cell-free assay, competition with immobilised ligand | 1 µM | 100 |
| Cc1cnc(Nc2ccc(C(=O)N3CCC(N4CCCC4)CC3)cc2)nc1-c1cc2ccccc2s1 | binding, competition with immobilised ligand | 1 µM | 4.1 |
| COc1cnc(Nc2cccc(S(N)(=O)=O)c2)nc1N1CCN(c2ccccc2)C(=O)C1 | binding, competition with immobilised ligand | 1 µM | 100 |
| O=C(NCc1ncc(C(F)(F)F)cc1Cl)c1ccc2c(c1)C1(CCS(=O)(=O)CC1)[C@@H](C1CC1)N2S(=O)(=O)c1ccc(F)cc1 | cell-free assay, competition with immobilised ligand | 1 µM | 71 |
| C[C@H]1CCN(c2nccc(-c3cnn4ncccc34)n2)C1 | binding | 1 µM | 61 |
| O=C(NC[C@@H]1[C@H]2CN(C(=O)OCc3cc(C(F)(F)F)cc(C(F)(F)F)c3)C[C@@H]12)c1ccc2[nH]nnc2c1 | cell-free assay, competition with immobilised ligand | 1 µM | 99 |
| CN(C)c1ncc(F)c(-c2cnn3ncccc23)n1 | binding | 1 µM | 64 |
| C=CC(=O)N1CCC(C(=O)NCC(=O)N2CCN(c3nc(-c4cnc(N)nc4C(F)F)nc(N4CCOCC4)n3)CC2)CC1 | binding, competition with immobilised ligand | 1 µM | 89 |
| O=C(c1ccc(Nc2ncc(Cl)c(-c3cc4ccccc4s3)n2)cc1)N1CCC(N2CCCC2)CC1 | binding, competition with immobilised ligand | 1 µM | 13 |
| N[C@H]1CCN(c2nccc(-c3cnn4ncccc34)n2)C1 | binding | 1 µM | 100 |
| C[C@@H](c1ccc(-n2cnc3c(N)ncnc32)cc1)N1CCc2nn(C)c(Cc3ccccc3)c2C1=O | binding, competition with immobilised ligand | 0.1 µM | 24 |
